For assay [1], the target named is T1, Platelet-activating factor acetylhydrolase (Rattus norvegicus) (UniProt A6JJ35).
T1 sequence (whole entry): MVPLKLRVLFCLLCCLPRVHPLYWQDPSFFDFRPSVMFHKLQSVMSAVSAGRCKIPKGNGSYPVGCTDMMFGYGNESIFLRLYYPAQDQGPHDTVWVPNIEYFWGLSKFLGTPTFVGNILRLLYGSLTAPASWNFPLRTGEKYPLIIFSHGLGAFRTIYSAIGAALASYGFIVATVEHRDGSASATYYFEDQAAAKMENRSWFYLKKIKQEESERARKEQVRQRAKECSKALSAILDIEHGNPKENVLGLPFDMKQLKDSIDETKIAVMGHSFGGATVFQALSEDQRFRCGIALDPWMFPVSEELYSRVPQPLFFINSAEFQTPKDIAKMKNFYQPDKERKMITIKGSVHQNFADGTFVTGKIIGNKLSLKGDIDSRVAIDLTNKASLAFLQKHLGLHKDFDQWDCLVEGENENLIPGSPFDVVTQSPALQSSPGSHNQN
The assay is described as follows: Inhibition of Lp-PLA2 in rat plasma at 250 nM using 2-thio-PAF as substrate preincubated for 30 min followed by substrate addition measured every minute for 10 mins by DNTB reagent based assay by DNTB reagent based assay relative to control. The procedure, abridged: (§1)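 Rat plasma added directly as enzyme source and preincubated 30 min at room temperature with inhibitor at 250 or 50 nM and DTNB (10 µL of 2 mM). Reaction started with substrate solution: 50 µM 2-thio-PAF, 50 mM Tris pH 7.2, 1 mM EGTA. Thiol release read at 412 nm; percent inhibition calculated.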

Assay [2] can be described thus: Inhibition of recombinant human full length GST-tagged group-7B PLA2 expressed in Escherichia coli Rosetta(DE3) pLysS using 2-thio-PAF as substrate preincubated for 30 min followed by substrate addition measured every minute for 10 mins by DNTB reagent based assay. The method in brief: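 Recombinant PLA2-VIIB purified in-house, preincubated 30 min at room temperature with compound and DTNB (10 µL of 2 mM). Substrate solution (50 µM 2-thio-PAF, 50 mM Tris pH 7.2, 1 mM EGTA) then added and absorbance read at 412 nm. IC50 determined.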

For assay [3], the target named is T1, Platelet-activating factor acetylhydrolase (Rattus norvegicus). The assay is described as follows: Inhibition of Lp-PLA2 in rat plasma at 50 nM using 2-thio-PAF as substrate preincubated for 30 min followed by substrate addition measured every minute for 10 mins by DNTB reagent based assay relative to control. The method in brief: as §1
The species entered for assay [4] is Rattus norvegicus. The conditions noted are these: Sprague-Dawley, 25 mg/kg.
The target of assay [5] is T2, Platelet-activating factor acetylhydrolase (Homo sapiens, UniProt Q13093).
T2 sequence (Q13093 whole entry): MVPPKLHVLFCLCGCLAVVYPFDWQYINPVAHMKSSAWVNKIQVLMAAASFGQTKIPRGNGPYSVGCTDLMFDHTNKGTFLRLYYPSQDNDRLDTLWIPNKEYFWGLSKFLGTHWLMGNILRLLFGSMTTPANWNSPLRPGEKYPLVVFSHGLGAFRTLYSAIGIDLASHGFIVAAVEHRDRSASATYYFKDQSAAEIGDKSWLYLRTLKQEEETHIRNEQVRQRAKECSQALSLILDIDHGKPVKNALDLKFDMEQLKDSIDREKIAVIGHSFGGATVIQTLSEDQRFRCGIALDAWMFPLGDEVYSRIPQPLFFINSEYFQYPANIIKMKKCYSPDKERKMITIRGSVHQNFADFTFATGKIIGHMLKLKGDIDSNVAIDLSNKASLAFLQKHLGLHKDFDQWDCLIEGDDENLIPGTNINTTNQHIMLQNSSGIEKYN
The experiment in a line: Inhibition of human recombinant GST-tagged Lp-PLA2 (47 to 429 residues) expressed in Escherichia coli Rosetta(DE3) pLysS using 2-thio-PAF as substrate preincubated for 30 min followed by substrate addition measured every minute for 10 mins by DNTB reagent based assay.

For assay [6], the target named is T3, Platelet-activating factor acetylhydrolase (Homo sapiens) (UniProt Q13093).
T3 sequence (whole entry): T2 sequence (Q13093 whole entry)
The following applies: 1000 uM.

For assay [7], the species on record is Rattus norvegicus. The conditions noted are these: Sprague-Dawley, 3 mg/kg.
Assay [8] is filed under the species Rattus norvegicus. The following applies: Sprague-Dawley, 25 mg/kg. This is another data set of the same source.
The species named for assay [9] is Rattus norvegicus. The conditions noted are these: Sprague-Dawley, 25 mg/kg. This is another data set of the same source.

This note sets out measurements from ChEMBL document CHEMBL4024767, “Structure-Guided Discovery of Novel, Potent, and Orally Bioavailable Inhibitors of Lipoprotein-Associated Phospholipase A2” (J Med Chem, 2017).

SMILES strings stand for the structures. pIC50: −log10 of the molar value. Active and inactive are the calls of the source. The rule behind the calls is not given here.

Broadly, the inhibition is the change of the read-out against control, counted positive when it falls. Broadly, the pIC50 is the negative decadic logarithm of the IC50, by convention in mol/L. For the compound `CC(=O)Nc1ccc(S(=O)(=O)Nc2ccc(Oc3ccc(F)c(C(F)(F)F)c3)c(C#N)c2)cc1`, the inhibition was 55% in assay [1] and 23% in [3]. In addition, the negative-log IC50 (pIC50) in [2] is below 4.60.
The corresponding values for `CC(=O)Nc1ccc(S(=O)(=O)Nc2ccc(Oc3ccc(Cl)c(C(F)(F)F)c3)c(C#N)c2)cc1` are 64%, 32% and below 4.60.
With `N#Cc1cc(NS(=O)(=O)c2ccc(N)cc2)ccc1Oc1ccc(Cl)c(C(F)(F)F)c1`, the inhibition in assay [1] stood at 67%; in assay [3], 33%. In assay [2], the pIC50 was below 4.60. The inhibition entry in the assay filed under Rattus norvegicus [4] is “Active”.
For `CS(=O)(=O)Nc1ccc(F)c(F)c1`, the pIC50 in assay [5] was 3.00. In assay [6], this compound displayed an inhibition of 55%.
Turning to `N#Cc1cc(NS(=O)(=O)c2ccc(N3CCOCC3)cc2)ccc1Oc1ccc(Cl)c(C(F)(F)F)c1`, the inhibition in assay [1] is 48%; in assay [3] it was 17%. For the same compound, in assay [2], the negative logarithm of the IC50 (pIC50) is below 4.60.
Take `CCN(CC)CCN(Cc1ccc(-c2ccc(C(F)(F)F)cc2)cc1)C(=O)Cn1c(SCc2ccc(F)cc2)nc(=O)c2c1CCC2` [DARAPLADIB]: the inhibition in assay [1] turned out to be 97%; in assay [3], 98%. Also, the pIC50 in assay [2] was 5.70. For the same compound, the inhibition entry in the assay listed under Rattus norvegicus [7] is “Active”.
Turning to `N#Cc1cc(NS(=O)(=O)c2ccc(N3CCNCC3)cc2)ccc1Oc1ccc(Cl)c(C(F)(F)F)c1`, the inhibition in [1] worked out at 68%; in [3], 31%. In addition, the negative-log IC50 (pIC50) in [2] is below 4.60.
On the same counts, the results for `N#Cc1cc(NS(=O)(=O)c2ccc(NC(=O)N3CCOCC3)cc2)ccc1Oc1ccc(Cl)c(C(F)(F)F)c1` are 64%, 27% and below 4.60.
As for `N#Cc1cc(NS(=O)(=O)c2ccc(C(=O)O)cc2)ccc1Oc1ccc(Cl)c(C(F)(F)F)c1`, the values for the inhibition in [1] and in [3] were 67% and 31%, respectively. For the same compound, in the assay filed under Rattus norvegicus [8], the inhibition entry was “Active”. In addition, the negative logarithm of the IC50 (pIC50) in assay [2] was below 4.60. Moreover, the inhibition result in the assay listed under Rattus norvegicus [9] is “inactive”.
For the compound `CC(=O)Nc1ccc(S(=O)(=O)Nc2ccc(Oc3ccc(C#N)c(C(F)(F)F)c3)c(C#N)c2)cc1`, the inhibition in [1] was 42%; in assay [3] it was 11%. Also, the pIC50 in assay [2] is below 4.60.
In the case of `CC(=O)NCc1ccc(S(=O)(=O)Nc2ccc(Oc3ccc(Cl)c(C(F)(F)F)c3)c(C#N)c2)cc1`, the inhibition was 80% in assay [1] and 51% in assay [3]. In addition, in [2], the negative-log IC50 (pIC50) is below 4.60.
For the compound `CC(=O)N(C)c1ccc(S(=O)(=O)Nc2ccc(Oc3ccc(Cl)c(C(F)(F)F)c3)c(C#N)c2)cc1`, the inhibition in assay [1] worked out at 45%; in [3], 15%. The pIC50 in assay [2] was below 4.60.
